We go through five molecules from ChEMBL document CHEMBL5705900, “PF-06463922 is a potent and selective next-generation ROS1/ALK inhibitor capable of blocking crizotinib-resistant ROS1 mutations” (Proc Natl Acad Sci U S A, 2015).

In general, IC50 refers to the concentration that inhibits the measured activity by half. Broadly, the Ki is a measure of affinity in units of concentration, obtained from inhibition or displacement.

Activity calls are given as the source filed them. No cut-off for these calls is given here.

In assay [1] the target is T1, H-2 class II histocompatibility antigen gamma chain/Proto-oncogene tyrosine-protein kinase ROS (Mus musculus, UniProt Q78DX7). The assay can be described thus: Inhibition of CD74-ROS1 expressed in mouse BaF3 cells assessed as inhibition of phosphorylated ROS1 incubated for 1 hr by ELISA analysis. It counts as cell-based. Put shortly: (§1)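 Cells seeded in growth medium with 0.5% serum and incubated overnight; compounds diluted in serum-free medium, added for 1 h, then medium aspirated. Lysates assayed for phospho-ROS1 (Tyr2274) by sandwich ELISA. IC50 from four-parameter concentration-response curve fit. Engineered lines made by retroviral transduction (pMSCV) with puromycin or hygromycin selection for 5 d.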
T1 sequence (Q78DX7 whole entry): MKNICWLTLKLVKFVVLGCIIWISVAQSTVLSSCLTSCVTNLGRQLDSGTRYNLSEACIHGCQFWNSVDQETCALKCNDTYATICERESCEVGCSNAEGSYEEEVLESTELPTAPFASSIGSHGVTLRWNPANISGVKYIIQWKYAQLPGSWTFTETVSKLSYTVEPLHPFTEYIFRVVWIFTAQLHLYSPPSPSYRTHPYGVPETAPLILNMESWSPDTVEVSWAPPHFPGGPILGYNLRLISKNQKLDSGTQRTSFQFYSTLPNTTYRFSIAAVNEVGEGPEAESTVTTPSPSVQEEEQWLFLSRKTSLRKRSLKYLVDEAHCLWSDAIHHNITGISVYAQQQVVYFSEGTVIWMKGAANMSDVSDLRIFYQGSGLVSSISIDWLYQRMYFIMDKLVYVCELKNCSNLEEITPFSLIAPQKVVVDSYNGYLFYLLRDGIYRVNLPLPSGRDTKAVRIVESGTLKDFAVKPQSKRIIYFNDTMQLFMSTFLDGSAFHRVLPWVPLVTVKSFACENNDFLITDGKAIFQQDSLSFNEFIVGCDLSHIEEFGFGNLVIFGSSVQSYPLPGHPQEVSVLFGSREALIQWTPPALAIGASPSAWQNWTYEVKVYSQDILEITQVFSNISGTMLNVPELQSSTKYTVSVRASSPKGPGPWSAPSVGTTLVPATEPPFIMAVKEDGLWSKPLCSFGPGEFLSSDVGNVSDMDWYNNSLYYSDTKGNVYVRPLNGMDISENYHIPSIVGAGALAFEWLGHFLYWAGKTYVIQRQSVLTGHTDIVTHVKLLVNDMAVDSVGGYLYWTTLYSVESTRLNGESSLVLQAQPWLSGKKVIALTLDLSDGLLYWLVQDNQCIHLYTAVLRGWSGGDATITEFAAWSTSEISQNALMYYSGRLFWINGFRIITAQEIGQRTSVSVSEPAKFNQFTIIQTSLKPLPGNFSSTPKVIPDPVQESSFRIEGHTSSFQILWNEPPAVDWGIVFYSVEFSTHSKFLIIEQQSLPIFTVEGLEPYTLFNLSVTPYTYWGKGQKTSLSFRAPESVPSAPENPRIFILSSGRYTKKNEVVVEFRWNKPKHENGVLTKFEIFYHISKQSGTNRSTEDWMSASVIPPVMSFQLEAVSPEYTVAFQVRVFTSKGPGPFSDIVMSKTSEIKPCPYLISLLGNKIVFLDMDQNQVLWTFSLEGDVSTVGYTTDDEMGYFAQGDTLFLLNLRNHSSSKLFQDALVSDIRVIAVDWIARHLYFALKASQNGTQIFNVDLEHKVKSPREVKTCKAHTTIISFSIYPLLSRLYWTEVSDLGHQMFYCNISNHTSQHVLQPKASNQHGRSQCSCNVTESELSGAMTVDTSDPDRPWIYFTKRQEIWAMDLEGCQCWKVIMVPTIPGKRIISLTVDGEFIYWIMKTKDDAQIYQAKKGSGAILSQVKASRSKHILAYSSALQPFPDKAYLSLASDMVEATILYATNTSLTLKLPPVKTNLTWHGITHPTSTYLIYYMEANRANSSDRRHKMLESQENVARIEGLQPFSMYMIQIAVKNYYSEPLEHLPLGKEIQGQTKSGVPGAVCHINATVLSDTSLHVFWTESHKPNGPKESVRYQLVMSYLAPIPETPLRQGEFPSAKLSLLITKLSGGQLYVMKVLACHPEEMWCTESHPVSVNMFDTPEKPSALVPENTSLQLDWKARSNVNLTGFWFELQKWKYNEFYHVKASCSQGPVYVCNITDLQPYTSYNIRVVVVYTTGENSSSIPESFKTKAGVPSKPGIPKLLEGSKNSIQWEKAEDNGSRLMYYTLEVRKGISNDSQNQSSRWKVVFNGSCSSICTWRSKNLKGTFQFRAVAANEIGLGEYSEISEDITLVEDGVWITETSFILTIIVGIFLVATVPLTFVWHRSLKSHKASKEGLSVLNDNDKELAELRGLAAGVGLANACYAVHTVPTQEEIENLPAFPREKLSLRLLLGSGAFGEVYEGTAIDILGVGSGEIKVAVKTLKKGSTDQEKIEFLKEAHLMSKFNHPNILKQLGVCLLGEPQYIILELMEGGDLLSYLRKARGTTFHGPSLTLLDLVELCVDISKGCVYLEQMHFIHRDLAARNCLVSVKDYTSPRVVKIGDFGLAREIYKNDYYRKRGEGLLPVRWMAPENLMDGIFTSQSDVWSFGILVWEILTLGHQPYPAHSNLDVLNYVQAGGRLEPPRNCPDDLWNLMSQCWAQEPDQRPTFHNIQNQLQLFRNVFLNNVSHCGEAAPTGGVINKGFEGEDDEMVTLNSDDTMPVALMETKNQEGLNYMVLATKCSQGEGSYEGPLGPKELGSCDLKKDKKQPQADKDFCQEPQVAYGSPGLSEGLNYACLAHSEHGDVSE
T1 sequence (P04441 whole entry, further chain): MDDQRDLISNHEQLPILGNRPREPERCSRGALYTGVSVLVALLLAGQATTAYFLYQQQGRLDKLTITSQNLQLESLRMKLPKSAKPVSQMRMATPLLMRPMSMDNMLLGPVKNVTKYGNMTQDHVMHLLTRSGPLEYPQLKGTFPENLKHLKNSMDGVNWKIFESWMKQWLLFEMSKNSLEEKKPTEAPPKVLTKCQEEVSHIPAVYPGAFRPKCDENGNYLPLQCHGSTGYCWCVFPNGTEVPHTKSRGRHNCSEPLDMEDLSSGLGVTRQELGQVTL
On the technique in general: ELISA stands for enzyme-linked immunosorbent assay.

Assay [2] can be described thus: Inhibition of CD74-ROS1 G2032R mutant expressed in mouse BaF3 cells assessed as inhibition of phosphorylated ROS1 incubated for 1 hr by ELISA analysis. In kind it is cell-based. The settings on record: BaF3, 1 h. The method, boiled down:
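BaF3 cells retrovirally engineered to express CD74-ROS1 G2032R, seeded in growth medium with 0.5% serum overnight. Compounds diluted in serum-free medium, added for 1 h, then aspirated. Lysates assayed for phospho-ROS1 (Tyr2274) by sandwich ELISA; IC50 from four-parameter concentration-response curve fit.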

Assay [3] in a line: Inhibition of CD74-ROS1 L2026M mutant expressed in mouse BaF3 cells assessed as inhibition of phosphorylated ROS1 incubated for 1 hr by ELISA analysis. In kind it is cell-based. The settings on record: BaF3, 1 h.
For assay [4], the system named is BaF3. The assay can be described thus: Antiproliferative activity against mouse BaF3 cells harboring CD74-ROS1 G2032R mutant assessed as reduction in cell viability incubated for 72 hrs by CellTiter-Glo assay. It counts as functional, cell-based. The settings on record: BaF3, 72 h. Put shortly:
(§2)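 BaF3 cells engineered by pMSCV retroviral transduction (puromycin or hygromycin selection, 5 d, pooled populations) with CD74-ROS1 fusion variants. Seeded in growth medium with 10% FBS overnight at 37 °C, then serial compound dilutions for 72 h at 37 °C. CellTiter-Glo for relative cell number; IC50 by four-parameter curve fit.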
On the technique in general: Cellular ATP, detected with luciferase, serves as a proxy for viable cell number.

Assay [5] deals with BaF3. In words: Antiproliferative activity against mouse BaF3 cells harboring CD74-ROS1 L2026M mutant assessed as reduction in cell viability incubated for 72 hrs by CellTiter-Glo assay. It counts as functional, cell-based. As to conditions: BaF3, 72 h. Put shortly:
as §2

The subject of assay [6] is BaF3. In words: cells. The settings on record: Mus musculus, BaF3, 72 h.
Assay [7] deals with Proto-oncogene tyrosine-protein kinase ROS (Homo sapiens), P08922 [L2026M]. In words: Inhibition of recombinant human ROS1 L2026M mutant in presence of ATP by microfluidic mobility shift assay. As to conditions: dose 0.001-1000 nM.
Proto-oncogene tyrosine-protein kinase ROS (Homo sapiens), P08922 [L2026M], sequence (P08922 whole entry L2026M): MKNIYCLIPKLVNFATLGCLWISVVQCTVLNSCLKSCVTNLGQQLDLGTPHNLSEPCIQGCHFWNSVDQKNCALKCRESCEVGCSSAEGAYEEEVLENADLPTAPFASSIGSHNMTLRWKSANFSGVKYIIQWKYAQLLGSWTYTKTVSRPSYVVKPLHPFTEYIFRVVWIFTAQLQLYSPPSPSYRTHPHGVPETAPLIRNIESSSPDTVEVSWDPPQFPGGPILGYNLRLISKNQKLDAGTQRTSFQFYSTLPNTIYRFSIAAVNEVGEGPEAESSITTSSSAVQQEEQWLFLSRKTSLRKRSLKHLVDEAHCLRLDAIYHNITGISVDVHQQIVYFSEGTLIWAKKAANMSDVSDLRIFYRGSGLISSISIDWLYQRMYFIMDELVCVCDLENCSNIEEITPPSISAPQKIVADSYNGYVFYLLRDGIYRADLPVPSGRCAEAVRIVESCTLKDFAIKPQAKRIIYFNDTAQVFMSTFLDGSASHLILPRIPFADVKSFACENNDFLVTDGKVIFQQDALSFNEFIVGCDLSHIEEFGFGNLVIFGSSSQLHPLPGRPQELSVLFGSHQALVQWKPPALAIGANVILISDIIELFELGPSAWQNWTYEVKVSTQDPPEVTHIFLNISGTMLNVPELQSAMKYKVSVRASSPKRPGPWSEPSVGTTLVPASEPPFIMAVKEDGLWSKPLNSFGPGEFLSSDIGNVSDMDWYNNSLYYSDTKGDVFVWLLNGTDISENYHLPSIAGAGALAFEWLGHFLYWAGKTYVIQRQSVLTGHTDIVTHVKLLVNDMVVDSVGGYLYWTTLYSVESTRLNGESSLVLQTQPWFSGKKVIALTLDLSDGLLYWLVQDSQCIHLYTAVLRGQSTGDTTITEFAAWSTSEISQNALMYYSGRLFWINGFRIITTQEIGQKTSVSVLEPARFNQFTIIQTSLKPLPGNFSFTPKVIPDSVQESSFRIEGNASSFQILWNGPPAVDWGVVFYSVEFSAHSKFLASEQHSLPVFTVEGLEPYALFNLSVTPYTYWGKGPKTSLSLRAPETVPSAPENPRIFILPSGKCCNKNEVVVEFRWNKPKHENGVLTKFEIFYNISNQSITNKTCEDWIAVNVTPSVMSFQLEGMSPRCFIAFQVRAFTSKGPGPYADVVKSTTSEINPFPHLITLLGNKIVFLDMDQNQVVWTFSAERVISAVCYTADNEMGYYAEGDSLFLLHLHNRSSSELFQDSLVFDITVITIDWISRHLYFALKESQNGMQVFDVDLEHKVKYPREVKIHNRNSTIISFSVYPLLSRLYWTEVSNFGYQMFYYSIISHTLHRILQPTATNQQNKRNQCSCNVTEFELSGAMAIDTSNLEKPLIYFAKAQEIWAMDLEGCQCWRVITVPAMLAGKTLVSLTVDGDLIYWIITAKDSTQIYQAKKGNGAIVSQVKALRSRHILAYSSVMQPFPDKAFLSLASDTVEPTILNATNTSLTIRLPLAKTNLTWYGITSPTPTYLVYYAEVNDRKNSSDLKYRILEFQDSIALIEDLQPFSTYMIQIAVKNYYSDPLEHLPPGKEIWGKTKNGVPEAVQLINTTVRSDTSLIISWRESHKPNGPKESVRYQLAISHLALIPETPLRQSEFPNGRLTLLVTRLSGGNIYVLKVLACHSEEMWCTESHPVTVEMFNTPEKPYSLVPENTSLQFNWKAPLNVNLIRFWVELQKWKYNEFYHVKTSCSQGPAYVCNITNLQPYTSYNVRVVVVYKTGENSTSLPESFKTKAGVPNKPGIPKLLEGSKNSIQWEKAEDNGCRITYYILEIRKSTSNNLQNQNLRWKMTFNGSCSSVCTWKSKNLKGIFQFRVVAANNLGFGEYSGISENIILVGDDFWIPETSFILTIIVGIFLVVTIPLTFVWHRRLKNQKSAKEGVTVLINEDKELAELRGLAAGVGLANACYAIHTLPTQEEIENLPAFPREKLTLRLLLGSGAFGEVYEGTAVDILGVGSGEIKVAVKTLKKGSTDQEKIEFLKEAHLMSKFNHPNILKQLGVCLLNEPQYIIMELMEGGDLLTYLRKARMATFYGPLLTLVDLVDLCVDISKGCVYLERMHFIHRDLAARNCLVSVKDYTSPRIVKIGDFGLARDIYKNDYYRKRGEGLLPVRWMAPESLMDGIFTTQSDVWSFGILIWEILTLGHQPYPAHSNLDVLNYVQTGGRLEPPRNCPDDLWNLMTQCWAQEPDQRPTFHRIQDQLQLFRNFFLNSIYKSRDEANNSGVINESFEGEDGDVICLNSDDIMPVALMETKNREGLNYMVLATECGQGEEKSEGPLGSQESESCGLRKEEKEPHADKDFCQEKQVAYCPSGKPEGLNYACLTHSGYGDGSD
The target in assay [8] is T2, Proto-oncogene tyrosine-protein kinase ROS (Homo sapiens, UniProt P08922). The assay can be described thus: Inhibition of recombinant human ROS1 in presence of ATP by microfluidic mobility shift assay. The settings on record: dose 0.001-1000 nM.
T2 sequence (P08922 whole entry): as the sequence (P08922 whole entry L2026M) above, with M2026L counted along it
Assay [9] deals with Proto-oncogene tyrosine-protein kinase ROS (Homo sapiens), P08922 [G2032R]. The assay can be described thus: Inhibition of recombinant human ROS1 G2032R mutant in presence of ATP by microfluidic mobility shift assay. The settings on record: dose 0.001-1000 nM.
Proto-oncogene tyrosine-protein kinase ROS (Homo sapiens), P08922 [G2032R], sequence (P08922 whole entry G2032R): as the sequence (P08922 whole entry L2026M) above, with M2026L, G2032R counted along it
Assay [10] addresses T1, H-2 class II histocompatibility antigen gamma chain/Proto-oncogene tyrosine-protein kinase ROS. The assay can be described thus: Inhibition of CD74-ROS1 expressed in mouse NIH3T3 cells assessed as inhibition of phosphorylated ROS1 incubated for 1 hr by ELISA analysis. It counts as cell-based. Put shortly:
as §1

In assay [11] the target is T3, Golgi-associated PDZ and coiled-coil motif-containing protein/Proto-oncogene tyrosine-protein kinase ROS (Mus musculus, UniProt Q78DX7). In words: Inhibition of FIG-ROS1 short isoform fusion protein expressed in mouse NIH3T3 cells assessed as inhibition of phosphorylated ROS1 incubated for 1 hr by ELISA analysis. It counts as cell-based. The method, boiled down: as §1
T3 sequence (Q78DX7 whole entry, other chains not shown, the tested form may be a part, canonical isoform): as the sequence (Q78DX7 whole entry) above

Assay [12] addresses T3, Golgi-associated PDZ and coiled-coil motif-containing protein/Proto-oncogene tyrosine-protein kinase ROS. The assay can be described thus: Inhibition of FIG-ROS1 long isoform fusion protein expressed in mouse NIH3T3 cells assessed as inhibition of phosphorylated ROS1 incubated for 1 hr by ELISA analysis. It counts as cell-based. The method, boiled down:
as §1

Assay [13] concerns HCC78. In words: Antiproliferative activity against human HCC78 cells harboring SLC34A2-ROS1 fusion protein assessed as reduction in cell viability incubated for 72 hrs by CellTiter-Glo assay. It counts as functional, cell-based. The settings on record: HCC78, 72 h. Put shortly: (§3)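 HCC78 NSCLC cells seeded in growth medium with 10% FBS, cultured overnight at 37 °C, then exposed to serial compound dilutions for 72 h at 37 °C. Relative cell number read by CellTiter-Glo luminescence; IC50 from four-parameter concentration-response curve fit.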

Assay [14] deals with HCC78. The assay can be described thus: Antiproliferative activity against human HCC78 cells assessed as reduction in cell viability incubated for 72 hrs by CellTiter-Glo assay. The settings on record: HCC78, 72 h. It counts as functional, cell-based. The method, boiled down:
as §3

In assay [15] the target is T2, Proto-oncogene tyrosine-protein kinase ROS. In words: Binding affinity to recombinant human ROS1 assessed as inhibition constant in presence of ATP by microfluidic mobility shift assay.
A further assay concerns the target SLC34A2-ROS1 (Homo sapiens, UniProt P08922). The assay can be described thus: Inhibition of SLC34A2-ROS1 fusion protein expressed in human HCC78 cells assessed as inhibition of phosphorylated ROS1 incubated for 1 hr by ELISA analysis. In kind it is cell-based.
Assay [16] has as its target Proto-oncogene tyrosine-protein kinase ROS (Homo sapiens, UniProt P08922, L2026M). In words: Binding affinity to recombinant human ROS1 L2026M mutant assessed as inhibition constant in presence of ATP by microfluidic mobility shift assay.
In assay [17] the test system is Proto-oncogene tyrosine-protein kinase ROS (Homo sapiens), P08922 [G2032R]. In words: Binding affinity to recombinant human ROS1 G2032R mutant assessed as inhibition constant in presence of ATP by microfluidic mobility shift assay.

Consider `COc1cc2nccc(Oc3ccc(NC(=O)C4(C(=O)Nc5ccc(F)cc5)CC4)cc3)c2cc1OC` [CABOZANTINIB], for which the IC50 in assay [1] came out at 1.5 nM; in [2] it was 6.4 nM; in assay [3], 1.4 nM; with BaF3 [4], 1.3 nM; in the assay on BaF3 [5] it was 1.1 nM; in the assay on BaF3 [6], 2.3 nM.
Consider `COc1cc2c(Oc3ccc(NC(=O)C4(C(=O)Nc5ccc(F)cc5)CC4)cc3F)ccnc2cc1OCCCN1CCOCC1` [FORETINIB], for which the inhibition entry in assay [7], in assay [8] and in [9] was “Dose-Dependent Effect” throughout. For the same molecule, the IC50 is 3.8 nM in assay [1]; 88 nM in [2]; 5.47 nM in assay [10]; 6.1 nM in assay [11]; 5.6 nM in assay [12]; 19 nM with HCC78 [13]. In addition, the IC50 in the assay with BaF3 [4] came out at 69 nM; in the assay on BaF3 [5] it was 8.6 nM; in the assay on HCC78 [14] it was 21 nM; with BaF3 [6], 11 nM.
As to `Cc1cc(Nc2ncc(Cl)c(Nc3ccccc3S(=O)(=O)C(C)C)n2)c(OC(C)C)cc1C1CCNCC1` [CERITINIB], the inhibition result in assay [7], in [8] and in assay [9] was “Dose-Dependent Effect” in each case. Also, the IC50 in assay [1] was 71 nM; in [2], above 2000 nM; in assay [3] it was 70 nM; in assay [10], 341 nM; in assay [11] it was 488 nM; in assay [12], 304 nM. Besides, the half-inhibitory concentration (IC50) in the assay on HCC78 [13] was 506 nM; with BaF3 [4], above 2000 nM; in the assay with BaF3 [5], 60 nM; in the assay with HCC78 [14] it was 226 nM; in the assay on BaF3 [6], 44 nM.
Turning to `CCc1cc2c(cc1N1CCC(N3CCOCC3)CC1)C(C)(C)c1[nH]c3cc(C#N)ccc3c1C2=O` [ALECTINIB], the results for the Ki in [15] and in assay [16] were 2400 nM and 2000 nM, respectively. Also, the inhibition entry in assay [7] and in assay [8] was “Dose-Dependent Effect” each time. Besides, in assay [9], the inhibition entry is “inactive”. Besides, the IC50 at SLC34A2-ROS1 is above 1000 nM; in assay [1] it was above 10000 nM; in [2], above 10000 nM; in assay [3] it was above 10000 nM; in assay [10], above 5000 nM; in assay [11], above 5000 nM. Further, the IC50 in [12] is above 5000 nM; in the assay on HCC78 [13], above 10000 nM; in the assay on BaF3 [4], above 2000 nM; in the assay with BaF3 [5], above 2000 nM; in the assay with HCC78 [14], above 1000 nM; in the assay on BaF3 [6] it was above 2000 nM. Moreover, the Kis in assay [17] is above 3000 nM.
`C[C@@H](Oc1cc(-c2cnn(C3CCNCC3)c2)cnc1N)c1c(Cl)ccc(F)c1Cl` [CRIZOTINIB]: the inhibition result in [7], in assay [8] and in assay [9] was “Dose-Dependent Effect” each time. The IC50 in [1] is 3.9 nM; in assay [2] it was above 5000 nM; in assay [10], 11 nM; in [11], 60 nM; in assay [12], 41 nM; with HCC78 [13], 21 nM. Besides, the IC50 in the assay with BaF3 [4] was above 2000 nM; with BaF3 [5], 259 nM; in the assay with HCC78 [14] it was 47 nM; with BaF3 [6] it was 18 nM.
